For 71 compounds, cytotoxicity results are on record in ChEMBL document CHEMBL4513216, “Probing the Open Global Health Chemical Diversity Library for Multistage-Active Starting Points for Next-Generation Antimalarials” (ACS Infect Dis, 2020).

A short description of the data set: Toxicity liver stage against HepG2, at 10uM. The format is cell-based. Further details: test concentration 10 uM, cell line HepG2-A16-CD81EGFP. The settings on record: human, HepG2-A16-CD81EGFP cells; read-out: INHIBITION
The method in brief: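 Uninfected HepG2-A16-CD81EGFP cells, 3 × 10^3 per well, 1536-well, plated on prespotted compound at 10 μM final, parasite-free screening media added to match infected plates; puromycin 10 μM positive, DMSO 0.5% negative; run in parallel with 48 h PbLuc assay at 37 °C, 5% CO2; viability by CellTiter-Glo luminescence, normalized to controls.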
Take `Cc1ccc(S(=O)(=O)Nc2c(C)nn(C)c2C)cc1C`: the cytotoxicity at 10 µM was 12.9%.

For `CCOC(=O)c1nc(CC(=O)Nc2ccccc2)no1`, the cytotoxicity at 10 µM was 6.96%.

Consider `COCCn1cc(C(=O)Nc2nc3c(s2)CCC3)c2ccccc21`, for which the cytotoxicity at 10 µM amounted to 77.9%.

Take `CC(C)c1sc(Br)nc1C(=O)NCc1ccncc1`: the cytotoxicity at 10 µM turned out to be 1.18%.

Take `Cc1cccc(C)c1Nc1noc2c1CN(C(=O)c1ccnn1C)CC2`: the cytotoxicity at 10 µM is 7.3%.

As to `Cc1ccnc(C2(C)CCCN2S(=O)(=O)c2ccccc2)n1` (stereo unspecified), the cytotoxicity at 10 µM was determined as 0.435%.

As to `Cn1cc(C2=NOC(C(=O)NC3(c4ccccc4F)CCCC3)C2)cn1` (stereo unspecified), the cytotoxicity at 10 µM was -0.269%.

In the case of `Nc1cc(CCC2CN(Cc3cccc(C(=O)O)c3)CCO2)ccn1` (stereo unspecified), the cytotoxicity at 10 µM is -1.17%.

Consider `Cc1ccc(F)c(S(=O)(=O)N2CCCC2c2ccncc2)c1` (stereo unspecified), for which the cytotoxicity at 10 µM was 10.6%.

Regarding `CCN(CC1CC1)C(=O)NCc1nnc2n1CCC2`, the cytotoxicity at 10 µM was -13.2%.

In the case of `Cc1ccc2c(c1)N(C(=O)c1c[nH]c(C)cc1=O)CC(C)O2` (stereo unspecified), the cytotoxicity at 10 µM was 23.6%.

For `Cc1ccc(OCC(=O)Nc2cc(C(=O)O)cc(S(C)(=O)=O)c2)cc1C`, the cytotoxicity at 10 µM is -4.95%.

`Cc1ccc(CNCc2cc(Br)c3c(c2)OCO3)cc1`: the cytotoxicity at 10 µM was found to be 5.35%.

In the case of `O=C(CN1CCCC(c2ncc[nH]2)C1)NCCCN1CCCCCC1=O` (stereo unspecified), the cytotoxicity at 10 µM stood at 6.66%.

On to `CCOCCN1CCN(c2ccc(C#N)cn2)CC1`, for which the cytotoxicity at 10 µM was -4.21%.

For the compound `Cc1nc(NCc2nncn2C2CC2)c2c(CC(C)C)csc2n1`, the cytotoxicity at 10 µM was -5.57%.

`O=C(Nc1cccc(F)c1)NC1CCN(Cc2ccncc2)CC1`: the cytotoxicity at 10 µM was -9.01%.

In the case of `Cc1cccc(NC(=O)[C@@H]2CCCN2Cc2cnc3ccccn23)n1`, the cytotoxicity at 10 µM is -7.22%.

Take `Cc1ccc(S(=O)(=O)N2CCC(N3CCCCC3)CC2)cc1C`: the cytotoxicity at 10 µM was 8.95%.

`Cn1cc(CNC(=O)NCCOc2ccc(F)c(F)c2)cn1`: the cytotoxicity at 10 µM came to 2.13%.

Regarding `CC(C)(C)NC(=O)NC(=O)COc1nc(C(C)(C)C)no1`, the cytotoxicity at 10 µM is -1.62%.

Regarding `CCc1nc(C)c(C(=O)N2CCCC(c3noc(C)n3)C2)s1` (stereo unspecified), the cytotoxicity at 10 µM was found to be 5.82%.

As to `CC(C)NC(=O)Nc1cccc2c1CCN(S(C)(=O)=O)C2`, the cytotoxicity at 10 µM is -8.59%.

As to `O=C(NCCCNC(=O)c1cccc(O)c1)Nc1ccc(Cl)cc1`, the cytotoxicity at 10 µM was -3.79%.

Consider `Cc1noc(CCCC(=O)N2CCCCC2c2nccs2)n1` (stereo unspecified), for which the cytotoxicity at 10 µM is -87.5%.

For the compound `CC(=O)N1CCC(CCNC(C)c2cc(C)cc(C)c2)CC1` (stereo unspecified), the cytotoxicity at 10 µM is -9.8%.

For the compound `O=C(c1ccc2nncn2c1)N1CCSC2(CCCCC2)C1`, the cytotoxicity at 10 µM is -5.32%.

On to `Cc1cc(CN(CCO)c2ccccc2)on1`, for which the cytotoxicity at 10 µM was -14.7%.

In the case of `CC(NCCCc1cnn(C)c1)c1ccc(Br)s1` (stereo unspecified), the cytotoxicity at 10 µM turned out to be 9.59%.

Take `CO[C@H]1CCN(C(=O)Cc2ccc(F)cc2)[C@H]1Cc1ccncc1`: the cytotoxicity at 10 µM came to 5.55%.

For `CS(=O)(=O)N1CCC2(CC1)CC(NCc1ccccn1)c1ccccc12` (stereo unspecified), the cytotoxicity at 10 µM was -109%.

Consider `COC[C@@H]1CC[C@H]2[C@H](CCN2S(=O)(=O)c2ccc(OC)cc2)O1`, for which the cytotoxicity at 10 µM stood at 0.796%.

In the case of `Nc1ncc(-c2ccc(NC(=O)[C@@H]3CCCCN3)cc2)cn1`, the cytotoxicity at 10 µM was -4.44%.

For the compound `O=C(Cc1cn2ccsc2n1)N1CCOCC(O)(CN2CCCC2)C1` (stereo unspecified), the cytotoxicity at 10 µM is -3.36%.

Turning to `Cc1ccc(-c2nnc(CN3CCCC(O)(CO)CC3)o2)n1C` (stereo unspecified), the cytotoxicity at 10 µM is -2.4%.

For `CCCOc1ccc(Cl)cc1CNc1ncnc2oc(C)nc12`, the cytotoxicity at 10 µM turned out to be 9.98%.

For `Cc1cccc(OC2CN(C(=O)c3cnn(C)c3)C2)c1`, the cytotoxicity at 10 µM is -2.92%.

In the case of `CN1CCCCCC1C(=O)N1CCCN(c2ccccc2)CC1` (stereo unspecified), the cytotoxicity at 10 µM was -6.56%.

For `C[C@@H]1CN(S(=O)(=O)c2ccc(F)cc2F)C[C@]1(C)O`, the cytotoxicity at 10 µM is -3.36%.

`COc1nc2ccn(CCc3scnc3C)c(=O)c2cc1C#N`: the cytotoxicity at 10 µM worked out at 12.8%.

For the compound `Nc1ccnc(N2CCC(Cc3ccccc3Cl)(C(=O)O)CC2)n1`, the cytotoxicity at 10 µM was 2.8%.

As to `O=C(c1ccco1)N1CCc2ncnc(NCc3ccccn3)c2CC1`, the cytotoxicity at 10 µM came to 5.61%.

Turning to `O=C1CC[C@@H](C(=O)N2CCC(Cn3cc(C4CCCCC4)nn3)CC2)N1`, the cytotoxicity at 10 µM was 8.02%.

Consider `Cc1cc(C(F)(F)F)nc(CCNC(C)Cn2nc(C)cc2C)n1` (stereo unspecified), for which the cytotoxicity at 10 µM was 8.19%.

For the compound `Cc1cc(CN2CCc3nc(C)n(C)c(=O)c3CC2)[nH]n1`, the cytotoxicity at 10 µM is -7.92%.

Turning to `CCCn1cnnc1CNCc1c[nH]nc1-c1ccc(F)cc1`, the cytotoxicity at 10 µM was found to be 2.69%.

Regarding `CN1CC2(CCCN(c3nc(N)nc4c3CCCC4)C2)OC1=O` (stereo unspecified), the cytotoxicity at 10 µM was -0.519%.

Take `Clc1ccc2cccnc2c1CN1CCCCC1Cn1cncn1` (stereo unspecified): the cytotoxicity at 10 µM came out at 7.63%.

Regarding `Cc1nccn1C1CCCN(C(=O)c2ccc3c(c2)nc(C)n3C)C1` (stereo unspecified), the cytotoxicity at 10 µM is -9.75%.

With `CC(C)c1noc(CN2CCN(C(=O)c3cccnc3O)CC2)n1`, the cytotoxicity at 10 µM is -9.86%.

`Cc1nccn1CC1CCCN1S(=O)(=O)Cc1cccc(C#N)c1` (stereo unspecified): the cytotoxicity at 10 µM is -20.7%.

With `CC(C)c1ncc2c(n1)CN(Cc1noc(-c3ccccc3)n1)CC2`, the cytotoxicity at 10 µM was -0.414%.

Consider `CC(C)c1nnc2n1CCN(C(=O)c1cccc(S(C)(=O)=O)c1)C2`, for which the cytotoxicity at 10 µM is -28.4%.

Turning to `Cc1ccc(-c2cnn(CC(=O)NC(C)C)c2)cc1`, the cytotoxicity at 10 µM was determined as 0.724%.

On to `N#Cc1cccc(NS(=O)(=O)c2ccc(C(=O)O)cc2F)c1`, for which the cytotoxicity at 10 µM is -3.67%.

Consider `O=C(CCNc1ncccn1)N1CCN(c2nccs2)CC1`, for which the cytotoxicity at 10 µM was -11.6%.

Consider `C1CCCN(CC2CCCN(Cc3noc(C4CC4)n3)C2)CC1` (stereo unspecified), for which the cytotoxicity at 10 µM is -12.7%.

Take `Cc1nn(C)c(C)c1C1CCCN1C(=O)c1ccc(CN(C)C)cc1` (stereo unspecified): the cytotoxicity at 10 µM was -7.79%.

Take `CCN1CCC(CNC(=O)NCc2cc(-c3ccc(C)cc3)no2)C1` (stereo unspecified): the cytotoxicity at 10 µM is -12.3%.

For `O=C(NCCC(=O)N1CCCC1)c1nn(-c2ccccc2F)cc1O`, the cytotoxicity at 10 µM is -13.9%.

Turning to `O=C(O)c1cc(S(=O)(=O)Nc2ccc(Cl)cc2)cc2c1OCCO2`, the cytotoxicity at 10 µM is 2.33%.

In the case of `Cc1ccc(CNC(=O)NCCCn2nc3ccccn3c2=O)s1`, the cytotoxicity at 10 µM is -2.09%.

With `Fc1ccc(Cc2cnc(C3CCCN3)cn2)cc1` (stereo unspecified), the cytotoxicity at 10 µM is -9.77%.

As to `O=C(c1ncccn1)N1C[C@H]2CCC[C@@]2(COCc2cccnc2)C1`, the cytotoxicity at 10 µM was 1.83%.

On to `Cc1cnc(N2CCO[C@@H]3CC(COCc4cccnc4)C[C@H]32)nc1` (stereo partly specified), for which the cytotoxicity at 10 µM amounted to 3.93%.

For the compound `c1coc(CN2CCCn3c(nnc3Cn3cccc3)C2)c1`, the cytotoxicity at 10 µM was -0.314%.

For the compound `O=C(c1cccs1)N1CC[C@@H]2CN(C3CCOCC3)CCO[C@@H]2C1`, the cytotoxicity at 10 µM was -110%.

Take `COc1cccc(-c2noc(C3CCN(Cc4ccccc4C)C3)n2)c1` (stereo unspecified): the cytotoxicity at 10 µM is -6.88%.

With `O=C(c1ccc[nH]1)N1CCCn2c(CNC3CCC3)nnc2C1`, the cytotoxicity at 10 µM is -105%.

Consider `Cc1[nH]nc(CCC(=O)N2C[C@@H]3CC[C@H]2CN(C(=O)N(C)C)C3)c1C`, for which the cytotoxicity at 10 µM came out at 3.8%.

Turning to `CCNc1nc2cn(-c3ccc(OC(F)(F)F)cc3)c(=O)c-2c[nH]1`, the cytotoxicity at 10 µM amounted to 11.8%.
